# Assay results pooled from the literature.
# Compare with care: the assays were run in different laboratories.
# Target: Tyrosine-protein kinase FRK (FRK, Homo sapiens, UniProt P42685)
Structure (SMILES),assay,conditions,remaining binding
CN(CCCC(F)(F)F)c1nccc(-c2cnn3ncccc23)n1,binding,1 µM,93%
Nc1c(C(=O)NCc2ccc(C(=O)NCCCC3CCCCC3)cc2)cnn1-c1ccccc1,"cell-free assay, competition with immobilised ligand",0.1 µM,100%
FC(F)(F)Oc1cccc(-c2cnc3ccc(-c4ccncc4)nn23)c1,"cell-free assay, competition with immobilised ligand",5 µM,59%
c1cnn2ncc(-c3ccnc(N4CCC45COC5)n3)c2c1,binding,1 µM,82%
O=C(NCCCN1CCOCC1)c1ccc(Nc2ncc(Cl)c(-c3ccc(Cl)s3)n2)cc1,"binding, competition with immobilised ligand",1 µM,100%
Nc1ncc2c(n1)-c1c([nH]c3ccc(C#CC4CC4)cc13)CCCC2,"binding, competition with immobilised ligand",1 µM,95%
C[C@@H]1CCN(c2nccc(-c3cnn4ncccc34)n2)C1,binding,1 µM,100%
O=C(Nc1c[nH]nc1C(=O)NC1CCNCC1)c1cc(F)cc(F)c1,"binding, competition with immobilised ligand",1 µM,82%
N#Cc1ccc(Nc2ccc3[nH]c(=O)[nH]c3c2)c(Cl)c1,"cell-free assay, competition with immobilised ligand",1 µM,73%
Cc1cnc(Nc2ccc(C(=O)N3CCC(N4CCCC4)CC3)cc2)nc1-c1cc2ccccc2s1,"binding, competition with immobilised ligand",1 µM,76%
O=C(Nc1ccc(Oc2ccc(F)cc2)cc1)N1CCc2ncccc2[C@H]1c1ccc(F)cc1,"cell-free assay, competition with immobilised ligand",1 µM,93%
COc1ccnn2ncc(-c3ccnc(N(C)C)n3)c12,binding,1 µM,92%
Nc1cnc(N2CCc3cc(S(=O)(=O)Nc4c(F)cc(Cl)cc4F)cc(N4CCCC4=O)c32)nc1,"cell-free assay, competition with immobilised ligand",1 µM,62%
c1cncc(-c2cccc(Nc3nccc(NC4CCCCC4)n3)c2)c1,"binding, competition with immobilised ligand",10 µM,53%
N[C@@H]1CCN(c2nccc(-c3cnn4ncccc34)n2)C1,binding,1 µM,97%
NS(=O)(=O)c1cc(NC(=O)C2(c3ccccc3Cl)CC2)ccc1Oc1cccc(Cl)c1,"cell-free assay, competition with immobilised ligand",1 µM,99%
COc1cnc(Nc2cccc(S(N)(=O)=O)c2)nc1N1CCN(c2ccccc2)C(=O)C1,"binding, competition with immobilised ligand",1 µM,100%
CC1CCCN1c1nccc(-c2cnn3ncccc23)n1 (stereo not shown),"binding, competition with immobilised ligand",1 µM,88%
CNC(=O)[C@@H]1CC[C@@H](n2c(-c3ccc4cnccc4c3)nc3ccc(C(=O)NCc4cccc(C(N)=O)c4)cc32)C1,"binding, competition with immobilised ligand",1 µM,100%
CS(=O)(=O)N1CCCC(NC(=O)[C@H](CCC2CCCCC2)NC(=O)c2ccc(CNc3ncnc4c3nnn4-c3ccccc3)cc2)C1 (stereo partly shown),"cell-free assay, competition with immobilised ligand",0.1 µM,60%
CN(C)c1ncc(F)c(-c2cnn3ncccc23)n1,"binding, competition with immobilised ligand",1 µM,100%
O=C(c1ccc(Nc2ncc(Cl)c(-c3ccc(Cl)s3)n2)cc1)N1CCC(N2CCCC2)CC1,"binding, competition with immobilised ligand",1 µM,97%
